# Compound activity deposited in PubChem BioAssay by Sanford-Burnham Center for Chemical Genomics.
# Sampled rows, rich in hits. Any-hit rate of the full collection: about 1.8%.
# DNMT1 block: DNMT1 (human) enzyme inhibition; P26358; DNMT1 molecular beacon, Hinp1I cleavage, fluorescence; inhibition (reported as % activation of signal), % at 10 µM; 360,000 tested, 0.83% active; in the data active = inhibition above about 50%
# HKDC1 inhibitor: blocks human hexokinase HKDC1 activity. Q2TB90. recombinant HKDC1, G6PDH/diaphorase resazurin coupled fluorescence. inhibition, % at 20 µM. 340,000 tested, 0.16% active. AID 493160;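 active = inhibition above about 35% when tested at 20 µM, limit read from the data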
#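 Test system: recombinant HKDC1 (HK5) hexokinase enzyme, produced in-house / Doses: 20 µM test compound, 1% DMSO / Timing: 90 min, room temperature / Detection: G6PDH/diaphorase-coupled fluorescence, 1 mM NADP, 100 µM resazurin, 525/613 nm / Control set: DMSO wells with and without enzyme mix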
# SUMO1 PPI mod: modulators of human SUMO1-mediated protein-protein interactions; SUMO1 binding to a labelled peptide, TR-FRET, 1 h; P63165; inhibition, % at 20 µM; 360,000 tested, 0.33% active; in the data active = inhibition above about 37%
# Target sequence (P63165 whole entry, looked up): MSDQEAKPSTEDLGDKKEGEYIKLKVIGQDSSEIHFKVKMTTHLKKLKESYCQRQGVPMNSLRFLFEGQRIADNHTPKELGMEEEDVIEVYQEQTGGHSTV
# LMPTP inh: LMPTP (human) inhibition. P24666. recombinant LMPTP-A, OMFP fluorogenic substrate, fluorescence intensity. inhibition, % at 20 µM. 360,000 tested, 0.22% active. AID 651560;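 active = compounds that cut the enzyme signal by at least half of the control window in the single-dose screen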
# Target sequence (P24666 whole entry, looked up): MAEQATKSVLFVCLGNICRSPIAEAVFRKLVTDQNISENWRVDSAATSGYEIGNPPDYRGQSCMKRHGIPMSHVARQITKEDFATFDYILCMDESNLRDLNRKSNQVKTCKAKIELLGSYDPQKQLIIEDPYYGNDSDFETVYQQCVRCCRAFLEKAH
#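 Assay system: LMPTP-A enzyme. Input: 0.625 nM LMPTP-A final. Probe or stimulus: 400 µM OMFP. Compound dosing: single 20 µM dose. Schedule: 50 min dark incubation at room temperature. Detection: fluorescence intensity of OMFP turnover product. Read-out: percent inhibition versus substrate-only and uninhibited controls. Benchmarks: no-enzyme low control, uninhibited high control.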
# STEP block: blocks human striatal-enriched tyrosine phosphatase; P54829; recombinant STEP, OMFP fluorogenic substrate, fluorescence; inhibition, % at 20 µM; 360,000 tested, 0.25% active; AID 588621;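 active = inhibition at 20 µM, scaled per plate between control wells, above about 37%, limit read from the data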
#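 Assay system: isolated STEP enzyme / Timing: 20 min at room temperature, dark / Doses: 20 µM, 1% DMSO / Technique: fluorescence intensity, excitation 480 nm, emission 540 nm / Reagent: fluorogenic phosphatase substrate OMFP at 25 µM final / Measure: percent inhibition scaled to no-enzyme and uninhibited-enzyme controls, plate-pattern corrected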
# Scp-1 inhibitor: inhibitors of human Scp-1 phosphatase. Q9GZU7. Recombinant Scp1, phosphopeptide, malachite green phosphate absorbance. inhibition, % at 20 µM. 340,000 tested, 0.88% active. AID 493091;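 active = inhibition above about 50% at 20 µM, limit read from the data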
# Target sequence (Q9GZU7 76-261 limits assumed): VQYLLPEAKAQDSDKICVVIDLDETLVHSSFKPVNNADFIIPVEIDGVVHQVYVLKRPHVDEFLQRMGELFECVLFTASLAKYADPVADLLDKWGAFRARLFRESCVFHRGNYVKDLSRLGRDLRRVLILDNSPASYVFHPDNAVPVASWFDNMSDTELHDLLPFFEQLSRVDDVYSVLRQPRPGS
#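 System: SCP-1 catalytic domain; Reagent: Phospho 17-mer peptide substrate; Doses: one concentration, 20 µM, with 1.0% DMSO; Incubation: 45 min room-temperature reaction, 5 min colour, 30 min stabiliser; Signal: Phosphate-binding colour reagent, absorbance read at 630 nm.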
# A number is an active result; 0 = inactive; - = no result given.
SMILES,DNMT1 block,HKDC1 inhibitor,SUMO1 PPI mod,LMPTP inh,STEP block,Scp-1 inhibitor
CN(C)CCNC(=O)c1cccc(-c2cnc3c(NC=O)cc(-c4cccs4)cn23)c1,0,-,51,0,0,-
CCC(C)C(CO)NCCCn1cnc2c(OCc3ccccc3)ncnc21 (centres undefined),0,-,0,0,0,-
O=C(Nc1ccccn1)c1onc2c1CCCC2,0,0,0,0,0,50
CC(C#N)Sc1ncnc2sc(-c3ccccc3)cc12 (centres undefined),0,0,0,0,0,0
C/C(=N\NC(=O)c1cc2ccccc2cc1O)c1cc2ccccc2o1,0,0,0,0,0,90
CSc1nc(C)c2c(n1)N(c1ccc(C(C)C)cc1)CC2,0,0,56,0,0,0
COc1ccc(N/C=C\C(=O)c2ccc3ccccc3c2)cc1,0,0,0,0,0,0
O=C(COC(=O)c1ccccc1OCC(=O)Nc1ccc(Br)cc1)Nc1ccccc1,0,0,0,0,0,0
Cc1ccccc1OCC(=O)NNC(=O)C1CC(=O)N(c2ccc3c(c2)OCCO3)C1 (centres undefined),0,0,0,0,0,0
O=C(O)COc1ccc(/C=N/n2c(COc3ccccc3)nc3ccccc3c2=O)cc1,0,0,57,0,0,0
COc1cc(CC(=O)N2c3ccccc3N=C(c3ccccc3)C2C(=O)NCc2ccccc2)cc(OC)c1 (centres undefined),-,-,0,0,-,-
Cc1cc(NC(=O)CN2C(=O)NC(C)(c3ccc(Cl)cc3Cl)C2=O)no1 (centres undefined),0,0,0,0,0,0
COc1ccc2c(c1OC)C(=O)N1N=C(c3ccc(-c4ccccc4)cc3)CC21 (centres undefined),0,0,0,0,0,0
CCn1c(/C=C/N(C)c2ccccc2)[n+](CC)c2ccc(Cl)cc21,0,0,0,0,0,74
COc1ccc(O)c(/C=N/NC(=O)c2ccc(OCc3cccc(Br)c3)cc2)c1,52,0,0,0,0,96
COc1ccc(Cc2c(C(C)(C)C)nc3ccc(Cl)cn23)c(C)c1,104,-,0,0,0,-
CCOC(=O)C1=C(COc2ccccc2)NC(=O)NC1c1ccc(Br)cc1 (centres undefined),0,0,47,0,0,0
CCOC(=O)Cc1csc(NC(=O)CSc2nc(=O)[nH]c3c2CCC3)n1,0,0,0,0,0,0
COc1ccc(C(=O)NC(=S)Nc2cccc3ncccc23)cc1[N+](=O)[O-],0,0,56,0,0,0
O=C(CSc1nnc(SCc2ccc(Cl)cc2)s1)N/N=C/c1c[nH]c2ccccc12,70,0,42,0,0,0
CC(C)Oc1ccc(C(=O)Nc2ccc(N3CCCC3)cc2)cc1,53,0,0,0,0,0
COc1cc(/C=C2\SC(c3ccc(C)cc3)=NC2=O)cc(OC)c1OC,0,0,0,0,0,0
O=C(CSc1nnc2ccc(-c3ccco3)nn12)Nc1ccccc1F,0,0,0,53,0,0
C#CCn1c(=O)cc(C)c2ccccc21,0,0,0,0,0,0
c1ccc(-c2nc(NCCCn3ccnc3)c3ccccc3n2)cc1,0,0,0,57,0,0
SMILES,DNMT1 block,HKDC1 inhibitor,SUMO1 PPI mod,LMPTP inh,STEP block,Scp-1 inhibitor
C/C=C(\C)C(=O)OC1CC(C)(C)C[C@H]2C3=CC[C@@H]4[C@@]5(C)CCC(O[C@@H]6O[C@@H](C(=O)O)[C@@H](O)C(O[C@@H]7OC[C@H](O)[C@@H](O)[C@@H]7O[C@@H]7OC(CO)C(O)[C@@H](O)[C@@H]7O)C6O[C@@H]6OC(CO)C(O)C(O)C6O)[C@@](C)(CO)[C@@H]5CC[C@]4(C)[C@]3(C)CC(O)[C@@]12CO (some centres undefined),0,0,0,0,0,0
O=C(O)CCCCCNc1nc(-c2ccccc2)nc2ccccc12,0,0,0,59,0,0
O=[N+]([O-])c1ccc(Cl)c(CN2CCN(c3ncc(Cc4ccccc4)cn3)CC2)c1,-,-,0,0,-,-
CC(=O)c1ccc(OCC(=O)N(CCC2=CCCCC2)c2c(N)n(Cc3ccccc3)c(=O)[nH]c2=O)cc1,0,0,0,0,0,0
Cc1ccc(NC(=O)CSCC(=O)NC2=NCCS2)cc1,0,0,0,0,0,0
Cc1nc(-c2ccccc2)sc1-c1n[nH]c(=S)n1C,0,0,0,0,0,0
O=C(COC(=O)C12CC3CC(CC(Br)(C3)C1)C2)Nc1cccc(S(=O)(=O)N2CCOCC2)c1,0,0,0,0,0,0
Cc1ccc(C(=O)Nc2nnc(CC(=O)N/N=C/c3ccc(O)c(O)c3)s2)cc1,0,0,96,0,0,0
O=Cc1ccc(Sc2nnc(-c3ccccc3)o2)c([N+](=O)[O-])c1,0,43,0,0,0,0
O=C(Nc1ccc(N2CCCC2)cc1)c1cc(Cl)ccc1Cl,53,0,90,0,0,0
O=C(CN1C(=O)NC2(CCCC2)C1=O)Nc1cc(Cl)ccc1Oc1ccccc1,0,0,40,0,0,0
COc1ccc(CN2CC(C(=O)NCCC3=CCCCC3)CC2=O)cc1 (centres undefined),0,0,0,0,0,0
O=C(Nc1cc(Cl)ccc1-n1cncn1)C1CC1,0,0,0,0,0,0
O=C1C(=O)N(CCO)C(c2ccc(Br)cc2)/C1=C(\O)c1ccccc1 (centres undefined),0,0,0,0,0,0
CCN(CC)CCNc1ccc(C)c2sc3ccc(O)cc3c(=O)c12,54,0,0,0,0,0
COc1ccc(/C(C)=N/NC(=O)c2nnn(-c3nonc3N)c2-c2ccccc2)cc1,0,0,0,52,0,0
Cc1sc2nc3c4ccccc4c(NCc4ccco4)nn3c(=O)c2c1C,0,0,75,0,0,0
COc1ccc(C2=NS(=O)(=O)N(C)C(C(=O)N3CCCCC3C)=C2)cc1 (centres undefined),0,0,0,0,0,0
O=Cc1cc(N=Nc2cccc(C(=O)O)c2)ccc1O,0,0,0,0,0,0
COc1ccccc1N1CCN(C(c2cc3cc(C)ccc3[nH]c2=O)c2nnnn2C2CCCC2)CC1 (centres undefined),0,0,45,0,0,0
N/C(=N\OC(=O)c1cccc(F)c1)c1cccc([N+](=O)[O-])c1,0,0,0,0,0,0
Cc1onc(-c2ccccc2Cl)c1C(=O)NNC(=O)c1ccccc1F,0,0,0,0,0,0
CSc1nc(Sc2ccccc2)c2ccccc2n1,0,0,0,0,0,0
Cc1cccc(NC(=O)COC(=O)c2ccccc2SCC(=O)N2CCCC2)c1,0,0,0,0,0,0
O=C(N/N=C/c1cc(Br)cc(Cl)c1O)c1ccc2c(c1)OCO2,0,0,0,74,99,91
